From ChEMBL document CHEMBL1150856, “Trypanocidal withanolides and withanolide glycosides from Dunalia brachyacantha” (2001) come the findings set out here.

Test [1] relates to Leishmania amazonensis. In words: Antiparasitic activity against Leishmania amazonensis IFLA/BR/67/PH8 at 50 ug/mL after 72 hrs. The test is classed as functional, organism-based. The essentials: (§1)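 Promastigotes at 50 000 parasites/mL, 27 °C, 72 h, with compound at final 50, 25, 10, 1 and 0.1 μg/mL. Compound dissolved in medium plus DMSO (final DMSO under 0.1%) and filter-sterilised (0.22 μm). Triplicate wells. Activity was judged by inverted phase-contrast microscopy of a culture drop against untreated and pentamidine controls.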

The test system of test [2] is Leishmania braziliensis. In words: Antiparasitic activity against Leishmania braziliensis MHOM/BR/75/M2903 at 50 ug/mL after 72 hrs. Format: functional, organism-based. An outline of the steps:
as §1

In test [3] the test system is Leishmania donovani. In words: Antiparasitic activity against Leishmania donovani MHOM/IN/83/HS70 at 50 ug/mL after 72 hrs. The test is classed as functional, organism-based. An outline of the steps: as §1
The test system of test [4] is Trypanosoma cruzi. In words: Antiparasitic activity against Trypanosoma cruzi Tulahuen epimastigotes at 50 ug/mL after 48 hrs. Format: functional. An outline of the steps: (§2)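 Epimastigotes in LIT medium with 10% fetal calf serum, inoculum 10⁶ cells/mL, 28 °C. Samples were dissolved in DMSO and medium to final 50, 20, 10, 1 and 0.1 μg/mL (final DMSO under 0.5%). Triplicate. After 48 h, parasites were counted by haemocytometer and compared with untreated and pentamidine controls.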

Test [5] has as its system Leishmania amazonensis. In words: Antiparasitic activity against Leishmania amazonensis IFLA/BR/67/PH8 at 25 ug/mL after 72 hrs. Format: functional, organism-based. The essentials: as §1
Test [6] relates to Leishmania braziliensis. In words: Antiparasitic activity against Leishmania braziliensis MHOM/BR/75/M2903 at 25 ug/mL after 72 hrs. The test is classed as functional, organism-based. An outline of the steps:
as §1

The subject of test [7] is Leishmania donovani. In words: Antiparasitic activity against Leishmania donovani MHOM/IN/83/HS70 at 25 ug/mL after 72 hrs. Format: functional, organism-based. The essentials: as §1
Test [8] has as its system Trypanosoma cruzi. In words: Antiparasitic activity against Trypanosoma cruzi Tulahuen epimastigotes at 25 ug/mL after 48 hrs. Format: functional.
In test [9] the test system is Leishmania amazonensis. In words: Antiparasitic activity against Leishmania amazonensis IFLA/BR/67/PH8 at 10 ug/mL after 72 hrs. The test is classed as functional. The essentials: as §1
Test [10] has as its system Leishmania braziliensis. Nature of the test: Antiparasitic activity against Leishmania braziliensis MHOM/BR/75/M2903 at 10 ug/mL after 72 hrs. The test is classed as functional. The essentials: as §1
The subject of test [11] is Leishmania donovani. Nature of the test: Antiparasitic activity against Leishmania donovani MHOM/IN/83/HS70 at 10 ug/mL after 72 hrs. The test is classed as functional. An outline of the steps: as §1
In test [12] the test system is Trypanosoma cruzi. Nature of the test: Antiparasitic activity against Trypanosoma cruzi Tulahuen epimastigotes at 10 ug/mL after 48 hrs. Format: functional. An outline of the steps:
as §2

The subject of test [13] is Shigella flexneri. Nature of the test: Antibacterial activity against Shigella flexneri […] at 0.0625 mg/mL after 18 hrs. Format: functional, organism-based.
Test [14] relates to Staphylococcus aureus. In words: Antibacterial activity against Staphylococcus aureus ATCC 25923/6538 at 0.0625 mg/mL after 18 hrs. The test is classed as functional, organism-based.
A further test deals with Escherichia coli. Nature of the test: Antibacterial activity against Escherichia coli ATCC 8739 at 0.0312 mg/mL after 18 hrs. The test is classed as functional, organism-based.
The test system of test [15] is Shigella flexneri. In words: Antibacterial activity against Shigella flexneri […] at 0.0312 mg/mL after 18 hrs. Format: functional, organism-based.
For test [16], the system named is Staphylococcus aureus. In words: Antibacterial activity against Staphylococcus aureus ATCC 25923/6538 at 0.0312 mg/mL after 18 hrs. Format: functional, organism-based.
Another test has as its system Bacillus subtilis. In words: Antibacterial activity against Bacillus subtilis ATCC 6633 at 0.0312 mg/mL after 18 hrs. The test is classed as functional, organism-based.
Test [17] has as its system Leishmania amazonensis. Nature of the test: Antiparasitic activity against Leishmania amazonensis IFLA/BR/67/PH8 at 1 ug/mL after 72 hrs. Format: functional. The essentials: as §1
The test system of test [18] is Leishmania braziliensis. Nature of the test: Antiparasitic activity against Leishmania braziliensis MHOM/BR/75/M2903 at 1 ug/mL after 72 hrs. Format: functional. An outline of the steps: as §1
For test [19], the system named is Leishmania donovani. In words: Antiparasitic activity against Leishmania donovani MHOM/IN/83/HS70 at 1 ug/mL after 72 hrs. The test is classed as functional. An outline of the steps:
as §1

In test [20] the test system is Trypanosoma cruzi. In words: Antiparasitic activity against Trypanosoma cruzi Tulahuen epimastigotes at 1 ug/mL after 48 hrs. Format: functional. The essentials:
as §2

Test [21] deals with Leishmania amazonensis. In words: Antiparasitic activity against Leishmania amazonensis IFLA/BR/67/PH8 at 0.1 ug/mL after 72 hrs. The test is classed as functional. The essentials:
as §1

Test [22] deals with Leishmania braziliensis. Nature of the test: Antiparasitic activity against Leishmania braziliensis MHOM/BR/75/M2903 at 0.1 ug/mL after 72 hrs. The test is classed as functional. The essentials:
as §1

Test [23] concerns Leishmania donovani. Nature of the test: Antiparasitic activity against Leishmania donovani MHOM/IN/83/HS70 at 0.1 ug/mL after 72 hrs. Format: functional. The essentials:
as §1

The test system of test [24] is Trypanosoma cruzi. Nature of the test: Antiparasitic activity against Trypanosoma cruzi Tulahuen epimastigotes at 0.1 ug/mL after 48 hrs. Format: functional. An outline of the steps: as §2

Activity calls are given as the source filed them. No cut-off for these calls is given here.

Regarding `CC(=O)OC[C@]12CC[C@H]3[C@@H](C[C@H]4O[C@]45[C@@H](O)C=CC(=O)[C@]35C)[C@@H]1CC[C@@H]2[C@@](C)(O)[C@H]1CC(C)=C(C)C(=O)O1`, the result in the test with Leishmania amazonensis [1], in the test with Leishmania braziliensis [2], with Leishmania donovani [3], in the test with Leishmania amazonensis [5], in the test on Leishmania braziliensis [6] and in the test with Leishmania donovani [7] was Active. Also, the Activity in the test on Trypanosoma cruzi [4] amounted to 50%; in the test with Trypanosoma cruzi [8], 0%; with Leishmania amazonensis [9] it was 75%; with Leishmania braziliensis [10] it was 50%; in the test on Leishmania donovani [11], 75%; in the test on Trypanosoma cruzi [12], 0%.

For the compound `N=C(N)c1ccc(OCCCCCOc2ccc(C(=N)N)cc2)cc1`, the outcome in the test on Leishmania amazonensis [9], in the test on Leishmania braziliensis [10], in the test with Leishmania donovani [11] and in the test on Trypanosoma cruzi [12] was Active.

As to `CC(=O)OC[C@]12CC[C@H]3[C@@H](CC=C4[C@@H](O)C=CC(=O)[C@@]43C)[C@@H]1CC[C@@H]2[C@@](C)(O)[C@H]1CC(C)=C(C)C(=O)O1`, the outcome in the test with Shigella flexneri [13], in the test with Staphylococcus aureus [14], in the test on Escherichia coli, in the test with Shigella flexneri [15], in the test on Staphylococcus aureus [16] and in the test on Bacillus subtilis was inactive. Further, the outcome with Leishmania amazonensis [1], with Leishmania braziliensis [2], with Leishmania donovani [3], in the test on Trypanosoma cruzi [4], in the test with Leishmania amazonensis [5] and in the test with Leishmania braziliensis [6] was Active. Also, the outcome in the test with Leishmania donovani [7], with Trypanosoma cruzi [8], with Leishmania amazonensis [9], in the test on Leishmania braziliensis [10] and with Leishmania donovani [11] was Active. Besides, the Activity stood at 75% with Trypanosoma cruzi [12]; 75% in the test on Leishmania amazonensis [17]; 50% in the test on Leishmania braziliensis [18]; 75% in the test on Leishmania donovani [19]; 0% in the test with Trypanosoma cruzi [20]; 0% with Leishmania amazonensis [21]. In addition, the Activity in the test with Leishmania braziliensis [22], in the test on Leishmania donovani [23] and with Trypanosoma cruzi [24] was 0% each time.
